Ends that are not written are not given here. Peptide text beside a SMILES is read from it. * marks the point of attachment. DOTA = O=C(O)CN1CCN(CC(=O)O)CCN(CC(=O)*)CCN(CC(=O)O)CC1

One experiment relates to AnxA2.
Test: not given
Type of experiment: binding, human. Conditions: 60 μM peptide, up to molar ratio 1:1, 1H-15N HSQC, 25°C, pH 5.5. Summed up: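 Recombinant human AnxA2 (C-terminal thrombin site and His tag, expressed in E. coli C41(DE3)) titrated up to 1:1 molar ratio into uniformly 15N-labelled 12-residue CEACAM1-SF peptide (Trx-SMT3 fusion grown in M9/15NH4Cl, Ulp1-cleaved, HPLC-purified) at 60 μM. Buffer: 50 mM NaAc-d3, 2 mM DTT, 5% D2O. 1H-15N HSQC at 700 MHz with cryoprobe; chemical shift perturbations monitored.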
With 453-HFGKTGSSGPLQ-464 [^15N-SW-12], the “chemical shift perturbation of peptide on titration with AnxA2” value is on record as “no chemical shift perturbation”.

A further experiment concerns the target Ac-^15N-F454G458G461-SW. The experiment is described as follows: NMR titration.
Details: not given
In the case of “S100A10-AnxA2Nter fusion protein [S100A10(1–92)-ENLYFQGD linker-AnxA2 peptide (1–13)]”, the Kd was determined as 460 µM.

In the next experiment the target is 15N-S100A10-AnxA2Nter fusion protein (Homo sapiens, UniProt P60903).
Test: not given
Type of experiment: binding.
Details: not given
The molecule `CC(=O)N[C@@H](CS)C(=O)N[C@@H](Cc1ccccc1)C(=O)N[C@@H](CC(C)C)C(=O)N[C@@H](Cc1c[nH]cn1)C(=O)N[C@@H](Cc1ccccc1)C(=O)NCC(=O)N[C@@H](CCCCN)C(=O)N[C@H](C(=O)NCC(=O)N[C@@H](CO)C(=O)N[C@@H](CO)C(=O)NCC(=O)N1CCC[C@H]1C(=O)N[C@@H](CC(C)C)C(=O)N[C@@H](CCC(N)=O)C(=O)O)[C@@H](C)O` [Ac-SW] (Ac-CFLHFGKTGSSGPLQ-OH) yielded a Kd of 880 ± 100 µM.

`CC(=O)N[C@@H](CS)C(=O)N[C@@H](Cc1ccccc1)C(=O)N[C@@H](CC(C)C)C(=O)N[C@@H](Cc1c[nH]cn1)C(=O)N[C@@H](C)C(=O)NCC(=O)N[C@@H](CCCCN)C(=O)N[C@H](C(=O)NCC(=O)N[C@@H](CO)C(=O)N[C@@H](CO)C(=O)NCC(=O)N1CCC[C@H]1C(=O)N[C@@H](CC(C)C)C(=O)N[C@@H](CCC(N)=O)C(=O)O)[C@@H](C)O` [Ac-SW-F/A] (Ac-CFLHAGKTGSSGPLQ-OH) displayed a Kd of 2100 ± 810 µM.

Turning to `CC(=O)N[C@@H](CS)C(=O)N[C@@H](Cc1ccccc1)C(=O)N[C@@H](CC(C)C)C(=O)N[C@@H](Cc1c[nH]cn1)C(=O)N[C@@H](Cc1ccccc1)C(=O)NCC(=O)N[C@@H](CCCCN)C(=O)N[C@H](C(=O)NCC(=O)N[C@@H](CCC(=O)O)C(=O)N[C@@H](CO)C(=O)NCC(=O)N1CCC[C@H]1C(=O)N[C@@H](CC(C)C)C(=O)N[C@@H](CCC(N)=O)C(=O)O)[C@@H](C)O` [Ac-SW-S/E] (Ac-CFLHFGKTGESGPLQ-OH), the dissociation constant (Kd) turned out to be 1580 ± 200 µM.

In the case of `CC(=O)N[C@@H](CS)C(=O)N[C@@H](Cc1ccccc1)C(=O)N[C@@H](CC(C)C)C(=O)N[C@@H](Cc1c[nH]cn1)C(=O)N[C@@H](Cc1ccccc1)C(=O)NCC(=O)N[C@@H](CCCCN)C(=O)N[C@@H](CCC(=O)O)C(=O)NCC(=O)N[C@@H](CO)C(=O)N[C@@H](CO)C(=O)NCC(=O)N1CCC[C@H]1C(=O)N[C@@H](CC(C)C)C(=O)N[C@@H](CCC(N)=O)C(=O)O` [Ac-SW-T/E] (Ac-CFLHFGKEGSSGPLQ-OH), binding was characterised by a dissociation constant (Kd) of 2330 ± 390 µM.

In the case of `CC(=O)N[C@@H](CS)C(=O)N[C@@H](Cc1ccccc1)C(=O)N[C@@H](CC(C)C)C(=O)N[C@@H](Cc1c[nH]cn1)C(=O)N[C@@H](Cc1ccccc1)C(=O)NCC(=O)N[C@@H](CCCCN)C(=O)N[C@@H](CCC(=O)O)C(=O)NCC(=O)N[C@@H](CCC(=O)O)C(=O)N[C@@H](CO)C(=O)NCC(=O)N1CCC[C@H]1C(=O)N[C@@H](CC(C)C)C(=O)N[C@@H](CCC(N)=O)C(=O)O` [Ac-SW-TS/EE] (Ac-CFLHFGKEGESGPLQ-OH), the Kd came out at 3530 ± 1200 µM.

The next experiment deals with S100A10-AnxA2Nter fusion protein [S100A10(1–92)-ENLYFQGD linker-AnxA2 peptide (1–13)]. The experiment can be described thus: NMR titration.
Details: not given
Take Ac-CFLHFGKTGRASDQR [Ac-LW, CEACAM1 long form 15 amino acid peptide]: the Kd came out at 1220 µM.

Ac-CFLHFGKTGESGPLQ [Ac-SW-S/E] had a Kd of 1580 µM.

Molecule Ac-CFLHFGKEGSSGPLQ [Ac-SW-T/E] displayed a Kd of 2330 µM.

On to {DOTA}-GFLHFGKTGSSGPLQ (also: N-terminal DOTA chelated with Y3+) [Y-DOTA-SW], for which the Kd is 1070 µM.

On to Ac-CFLHFGKEGESGPLQ [Ac-SW-TS/EE], for which the Kd stood at 3530 µM.

Ac-CFLHAGKTGSSGPLQ [Ac-SW-F/A] had a Kd of 2100 µM.

For the molecule Ac-CFLHFGKTGSSGPLQ [Ac-SW, CEACAM1 short form 15 amino acid peptide], the Kd is 880 µM.

The experiment is the same for the next values; noted with them: scale: peptides per S100A10-AnxA2Nter fusion dimer.
For the molecule Ac-CFLHFGKTGSSGPLQ [Ac-SW, CEACAM1 short form 15 amino acid peptide], the stoichiometry N was 2.

Values taken from publication PMC7704867 (Biochimica et biophysica acta. Biomembranes, 2020).
